Source: PubChem BioAssay (Johns Hopkins Ion Channel Center)
RGS4 block: human RGS4 inhibition; 310,000 compounds, 0.45% hits; B-score at 10 µM; HEK293 M3R/RGS4 inducible, Fluo-4 calcium flux; stronger effect = higher value; triggered by carbachol at its EC20; P49798;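 active = B-score, a plate-corrected calcium signal, over three deviations above library mean, with baseline fluorescence within five deviations of library mean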;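 also: RGS4 expression induced by doxycycline in cells with stable M3 receptor; B-score is computed from the integrated fluorescence ratio over baseline after carbachol; higher B-score means a larger calcium signal and so more RGS4 inhibition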
Target sequence (P49798 whole entry, looked up): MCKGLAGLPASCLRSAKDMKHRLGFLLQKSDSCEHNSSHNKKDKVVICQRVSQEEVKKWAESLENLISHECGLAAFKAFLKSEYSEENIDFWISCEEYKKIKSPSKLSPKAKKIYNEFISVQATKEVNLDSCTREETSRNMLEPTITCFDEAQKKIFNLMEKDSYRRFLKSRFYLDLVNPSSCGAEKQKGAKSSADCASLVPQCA
RGS4 act: potentiators or activators of RGS4; HEK293 M3R/inducible RGS4, carbachol calcium flux Fluo4; stronger effect = lower value; B-score at 10 µM; 310,000 compounds, 0.92% hits; AID 463111;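 active = B-score of the integrated calcium signal more than 4 SD below the library mean, with starting fluorescence not abnormally high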;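 also: negative B-score means reduced calcium response which marks RGS4 activation or potentiation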
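System: HEK293 FlpIn-TREx cells, stable M3R, doxycycline-inducible RGS4. Timing: overnight RGS4 induction, 30 min dye load 37 °C, 20 min compound RT. Also added: carbachol, ECmax concentration. Measured by: Fluo4 fluorescence kinetic imaging of calcium. Evaluation: integrated calcium ratio converted to B score.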
MrgX1 allo act: allosterically activates human MrgX1 receptor signaling; B-score at 10 µM; MrgX1-HEK293, Fluo-4 calcium flux, FDSS; stronger effect = higher value; 310,000 compounds, 0.63% hits; AID 588675; Q96LB2;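 active = plate-corrected calcium response at least 3 library SD above typical, normal starting fluorescence, not activating the receptor alone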;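 also: compound read alongside a low EC10 to EC30 dose of BAM8-22 agonist; peak minus trough fluorescence over baseline measured at the second addition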
Target sequence (Q96LB2 whole entry, looked up): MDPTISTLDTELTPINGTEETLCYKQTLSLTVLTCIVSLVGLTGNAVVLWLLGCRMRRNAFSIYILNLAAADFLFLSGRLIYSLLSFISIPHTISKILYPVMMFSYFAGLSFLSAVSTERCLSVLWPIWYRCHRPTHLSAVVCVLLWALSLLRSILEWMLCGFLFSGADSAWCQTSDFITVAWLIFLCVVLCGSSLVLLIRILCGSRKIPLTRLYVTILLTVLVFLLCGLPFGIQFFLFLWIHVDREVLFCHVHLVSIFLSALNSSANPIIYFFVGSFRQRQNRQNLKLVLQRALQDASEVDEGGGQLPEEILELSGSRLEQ
MrgX1 ag: human MrgX1 receptor agonism, primary screen; Q96LB2; MrgX1-HEK293 cells, Fluo-4 calcium fluorescence, agonist mode; stronger effect = higher value; 310,000 compounds, 0.44% hits; B-score at 10 µM;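 active = calcium response B-score plate-corrected fluorescence ratio at least 3 library SD, with starting fluorescence B-score inside 5 SD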
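Assay system: MrgX1-expressing HEK293 cells / Amount: fifteen thousand cells per well / Doses: test compound in the initial addition of three / Timing: cells plated overnight, dye loaded 0.5 h 37 °C, 0.5 h room temperature / Technique: kinetic calcium dye fluorescence, Fluo-4 NW / Control set: positive and negative controls per plate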
MrgX1 antag: human MrgX1 receptor antagonism, primary screen. B-score at 10 µM. Q96LB2. MRGX1-HEK293 calcium flux, Fluo-4, BAM8-22 antagonism; stronger effect = lower value. AID 588676. 310,000 compounds, 1.3% hits;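 active = calcium-response B-score plate-corrected more than 3 library SD below zero, starting fluorescence within 5 deviations, no agonist response on first addition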;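 also: peak minus trough fluorescence over baseline after final BAM8-22 challenge near maximal dose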
MrgX1 ant reconf: reconfirmed antagonist of human MrgX1 receptor signaling. shares compounds with MrgX1 antag. MrgX1-HEK293, BAM8-22 calcium flux, Fluo-4; stronger effect = lower value. remaining BAM8-22 calcium response % of control (stronger effect = lower value), % at 10 µM. 2,300 compounds, 19% hits. AID 602420;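 active = remaining agonist calcium response no higher than 100% minus 3 SD of agonist-only control wells, with starting fluorescence near control levels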;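 also: agonist BAM8-22 given at a near maximal EC90 to ECmax level; peak minus minimum fluorescence divided by baseline after agonist addition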
HEK293 Ca flux: counter-screen for MrgX1 antagonists: effect in parental HEK293 cells. shares compounds with MrgX1 antag. Fluo-4 calcium fluorescence, FDSS. fluorescence ratio F(max-min)/F0 at 10 µM. 4,000 compounds, 2% hits;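 active = duplicate-averaged calcium fluorescence ratio at least three times the standard deviation of buffer wells, a nonspecific response in parental cells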
HEK293 Ca counter: counter-screen for MrgX1 allosteric activators: effect in parental HEK293 cells; parental HEK293 calcium flux, Fluo-4 fluorescence ratio; stronger effect = higher value; shares compounds with MrgX1 antag; 4,000 compounds, 0.4% hits; fluorescence ratio F(max-min)/F0 at 10 µM; AID 624114;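 active = calcium fluorescence ratio, averaged over duplicates, at least 3 SD of the buffer-well ratio, meaning a nonspecific response in receptor-free cells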;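 also: untransfected parental HEK293 lacking MrgX1 used as counterscreen for MrgX1 allosteric activators; fluorescence change taken during the second addition on a kinetic imager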
HEK293 Ca cntr2: counter-screen for MrgX1 activators: effect in parental HEK293 cells. Fluo-4 calcium fluorescence (FDSS); stronger effect = higher value. 4,000 compounds, 8.7% hits. fluorescence ratio F(max-min)/F0 at 10 µM. AID 624115. shares compounds with MrgX1 antag;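 active = calcium fluorescence ratio at least three times the spread of buffer wells, meaning a non-specific response in parental cells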
* hit, by the source's call; i = inactive; · = no result shown; ! = not confirmed by another sample. This is a sample that favours compounds with a hit; in the whole collection about 3.5% have one here.

SMILES | RGS4 block | RGS4 act | MrgX1 allo act | MrgX1 ag | MrgX1 antag | MrgX1 ant reconf | HEK293 Ca flux | HEK293 Ca counter | HEK293 Ca cntr2
Cc1cc(C)c(C(=O)OCC(=O)Nc2cccc(S(=O)(=O)N3CCCCC3)c2)c(C)c1 | i | i | i | i | -11* | i | i | i | i
CCOC(=O)c1cc2sc(C)cc2n1CC(=O)N(CC)CC | i | i | i | i | i | · | · | · | ·
CC(C)OCCCNc1ncnc2c1[nH]c1ccccc12 | i | i | i | i | -8.4* | 52%* | i | i | i
COc1ccc(OC)c(-n2c(SCC(N)=O)nnc2-c2c[nH]c3ccccc23)c1 | i | i | i | i | -6.7* | i | i | i | i
O=C(CSc1nnc(NC(=O)c2c(F)cccc2F)s1)NC1CCCCC1 | i | i | i | i | i | · | · | · | ·
COc1ccc(C(=O)NC(C)c2ccc(-n3ccnc3)cc2)c(OC)c1 (stereo not drawn) | i | i | i | i | -10* | i | i | i | i
Nc1nnnn1/N=C/c1ccccc1OCc1ccc(Cl)cc1Cl | i | i | i | i | -4.8* | i | i | i | i
COc1ccc(CCNC(=O)Cn2nnc3ccccc3c2=O)cc1 | i | i | i | i | i | · | · | · | ·
Cc1ccc(C(=O)N(C)CC(=O)Nc2ccc(F)c(F)c2F)o1 | i | i | i | i | i | · | · | · | ·
O=[N+]([O-])c1c(Nc2cccc(O)c2)cc(Cl)c2nonc12 | i | i | i | i | -11* | i | i | i | i
CCNc1ccc(Br)cc(C(=O)/C=C/c2ccc(Cl)cc2)c1=O | i | i | i | i | i | · | · | · | ·
Cc1ccc2[nH]c(-c3cccc(F)c3)cc(=O)c2c1 | i | i | i | i | -4.6* | i | i | i | i
COc1cccc(NC(=O)CNC(=O)c2ccc(C)cc2)c1 | i | i | i | i | -9.1* | i | i | i | i
COc1ccc(N(C(=O)c2cnccn2)C(C(=O)NC2CCCCC2)c2cc(OC)c(OC)c(OC)c2)cc1 (stereo not drawn) | i | i | i | i | i | · | · | · | ·
O=C(COc1ccccc1)OCC(=O)N1CCCc2ccccc21 | i | i | i | i | -6.1* | i | i | i | i
CC(=O)C1C(c2ccc(C)cc2)c2c(noc2C)CC1(C)O (stereo not drawn) | i | i | i | i | i | · | · | · | ·
CCOc1ccc(-c2c(C(=O)N/N=C/c3sccc3C)nnn2-c2nonc2N)cc1 | i | i | i | i | i | · | · | · | ·
CCNc1nc2c(c(=O)[nH]c(=O)n2C)n1CC(C)C | i | i | i | i | -4.6* | i | i | i | i
CN(Cc1ccccc1)C(=O)CCC1CCN(S(C)(=O)=O)CC1 | i | i | i | i | i | · | · | · | ·
CCOC(=O)c1cnc2nc(C(F)(F)F)[nH]n2c1=O | i | i | i | i | -5.5* | i | i | i | i
CCn1cc([N+](=O)[O-])c(C(=O)N2N=C(c3ccc4ccccc4c3)CC2c2cc(Br)ccc2O)n1 (stereo not drawn) | i | i | i | i | i | · | · | · | ·
Cc1ccc(S(=O)(=O)N2CCN(C(=O)c3sccc3-c3ccccc3)CC2)cc1 | i | i | i | i | -5.4* | i | i | i | i
